Measurements published in ChEMBL document CHEMBL4715682, “Potent trifluoromethoxy, trifluoromethylsulfonyl, trifluoromethylthio and pentafluorosulfanyl containing (1,3,4-oxadiazol-2-yl)benzamides against drug-resistant Gram-positive bacteria” (RSC Med Chem, 2020).
Values after ≈ are worked out from the molar mass of the structure shown. Active and inactive are the calls of the source. No cut-off for these calls is given here.

Tests used:
Streptococcus pneumoniae [1] = experiment: Antibacterial activity against […] Streptococcus pneumoniae ATCC 700677 assessed as inhibition of visible bacterial growth incubated for 18 to 20 hrs by CLSI method; type: functional; conditions: time 18-20 hrs
In short: (§1)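 CLSI broth microdilution. Strains grown aerobically overnight on tryptic soy agar at 37 °C, adjusted to 0.5 McFarland and diluted in cation-adjusted Mueller–Hinton broth to about 5×10^5 CFU/mL. Compounds and control drugs serially diluted across the plate. Incubated aerobically at 37 °C for 18-20 h. MIC is the lowest concentration with no visible growth.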

Staphylococcus aureus [2] = experiment: Antibacterial activity against methicillin-resistant Staphylococcus aureus NRS382 assessed as inhibition of visible bacterial growth incubated for 18 to 20 hrs by CLSI method; type: functional; conditions: time 18-20 hrs; in short: as §1
Staphylococcus aureus [3] = experiment: Antibacterial activity against methicillin-resistant Staphylococcus aureus NRS484 assessed as inhibition of visible bacterial growth incubated for 18 to 20 hrs by CLSI method; type: functional; conditions: time 18-20 hrs; in short: as §1
[4] = test system: Staphylococcus epidermidis; experiment: Antibacterial activity against Staphylococcus epidermidis NRS101 assessed as inhibition of visible bacterial growth incubated for 18 to 20 hrs by CLSI method; type: functional; conditions: time 18-20 hrs
In short: (§2)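 Broth microdilution per CLSI. Strains grown aerobically overnight on TSA at 37 °C, suspended to 0.5 McFarland, diluted in CAMHB to about 5×10^5 CFU/mL. Agents serially diluted across plate; aerobic incubation 37 °C for 18-20 h. MIC = lowest concentration completely preventing visible growth.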

Escherichia coli = experiment: Antibacterial activity against Escherichia coli ATCC 25404 assessed as inhibition of visible bacterial growth at 16 ug/ml incubated for 18 to 20 hrs by CLSI method; type: functional, organism-based; conditions: B ATCC 25404, dose 16.0 µg/ml, time 18-20 hrs; in short: as §1
Staphylococcus aureus [5] = experiment: Antibacterial activity against vancomycin-resistant Staphylococcus aureus 12 assessed as inhibition of visible bacterial growth incubated for 18 to 20 hrs by CLSI method; type: functional; conditions: time 18-20 hrs; in short: as §1
Pseudomonas aeruginosa = experiment: Antibacterial activity against Pseudomonas aeruginosa ATCC 27853 assessed as inhibition of visible bacterial growth at 16 ug/ml incubated for 18 to 20 hrs by CLSI method; type: functional, organism-based; conditions: dose 16.0 µg/ml, time 18-20 hrs; in short: as §1
J774 = experiment: Cytotoxicity against mouse J774 cells assessed as reduction in cell viability at 32 ug/ml incubated for 24 hrs by MTS assay; type: cell-based; conditions: j774, 24 h, dose 32 µg/ml
Staphylococcus aureus [6] = experiment: Antibacterial activity against Staphylococcus aureus ATCC 25923 assessed as inhibition of visible bacterial growth incubated for 18 to 20 hrs by CLSI method; type: functional; conditions: time 18-20 hrs; in short: as §1
Caco-2 [7] = experiment: Cytotoxicity against human Caco2 cells assessed as reduction in cell viability at 64 ug/ml incubated for 2 hrs by MTS assay; type: cell-based; conditions: caco-2, 2 h, dose 64 µg/ml
[8] = Hemolytic activity in human RBC at 128 ug/ml incubated for 60 mins relative to control; type: ADME, cell-based, Erythrocyte; conditions: red blood cells (erythrocytes), dose 128 µg/ml, read-out: Activity
In short: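 Single-donor human erythrocytes as a 5% v/v suspension in PBS. Compounds serially diluted in PBS, in triplicate, and incubated with RBCs at 37 °C for 60 min. PBS served as the negative control and Triton-X as the positive control. Samples spun at 4,000 rpm for 5 min and supernatant absorbance read at 540 nm. Percent hemolysis = 100×(sample−negative)/(positive−negative).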

Staphylococcus aureus [9] = experiment: Antibacterial activity against methicillin-resistant Staphylococcus aureus NRS383 assessed as inhibition of visible bacterial growth incubated for 18 to 20 hrs by CLSI method; type: functional; conditions: time 18-20 hrs; in short: as §1
Staphylococcus aureus [10] = experiment: Bactericidal activity against methicillin-resistant Staphylococcus aureus ATCC 33592 assessed as reduction in bacterial growth incubated for 18 hrs by CLSI method; type: functional
Staphylococcus aureus [11] = experiment: Antibacterial activity against methicillin-resistant Staphylococcus aureus NRS123 assessed as inhibition of visible bacterial growth incubated for 18 to 20 hrs by CLSI method; type: functional; conditions: time 18-20 hrs; in short: as §1
Staphylococcus aureus [12] = experiment: Antibacterial activity against methicillin-resistant Staphylococcus aureus NRS386 assessed as inhibition of visible bacterial growth incubated for 18 to 20 hrs by CLSI method; type: functional; conditions: time 18-20 hrs; in short: as §1
Enterococcus faecalis [13] = experiment: Antibacterial activity against vancomycin- resistant Enterococcus faecalis ATCC 51299 assessed as inhibition of visible bacterial growth incubated for 18 to 20 hrs by CLSI method; type: functional; conditions: time 18-20 hrs; in short: as §1
Staphylococcus aureus [14] = experiment: Antibacterial activity against vancomycin-resistant Staphylococcus aureus 10 assessed as inhibition of visible bacterial growth incubated for 18 to 20 hrs by CLSI method; type: functional; conditions: time 18-20 hrs; in short: as §1
Acinetobacter baumannii = experiment: Antibacterial activity against Acinetobacter baumannii ATCC 19606 RW4 assessed as inhibition of visible bacterial growth at 16 ug/ml incubated for 18 to 20 hrs by CLSI method; type: functional, organism-based; conditions: ATCC 19606 = CIP 70.34 = JCM 6841 RW4, dose 16.0 µg/ml, time 18-20 hrs; in short: as §1
Staphylococcus aureus [15] = experiment: Synergistic antibacterial activity against methicillin-resistant Staphylococcus aureus ATCC 33592 assessed as fractional inhibitory concentration index in presence of linezolid by checkerboard assay; type: functional
Staphylococcus aureus [16] = experiment: Synergistic antibacterial activity against methicillin-resistant Staphylococcus aureus ATCC 33592 assessed as fractional inhibitory concentration index in presence of Vancomycin; type: functional
Staphylococcus aureus [17] = experiment: Synergistic antibacterial activity against methicillin-resistant Staphylococcus aureus ATCC 33592 assessed as fractional inhibitory concentration index in presence of daptomycin by checkerboard assay; type: functional
Listeria monocytogenes = experiment: Antibacterial activity against Listeria monocytogenes ATCC 19111 assessed as inhibition of visible bacterial growth incubated for 18 to 20 hrs by CLSI method; type: functional; conditions: time 18-20 hrs; in short: as §2
Staphylococcus aureus [18] = experiment: Synergistic antibacterial activity against methicillin-resistant Staphylococcus aureus ATCC 33592 assessed as fractional inhibitory concentration index in presence of methicillin by checkerboard assay; type: functional
Staphylococcus aureus [19] = experiment: Antibacterial activity against methicillin-sensitive Staphylococcus aureus NRS 107 assessed as inhibition of visible bacterial growth incubated for 18 to 20 hrs by CLSI method; type: functional; conditions: time 18-20 hrs; in short: as §1
Enterococcus faecalis [20] = experiment: Antibacterial activity against vancomycin- resistant Enterococcus faecalis ATCC 700221 assessed as inhibition of visible bacterial growth incubated for 18 to 20 hrs by CLSI method; type: functional; conditions: time 18-20 hrs; in short: as §1
Staphylococcus aureus [21] = experiment: Antibacterial activity against methicillin-resistant Staphylococcus aureus NRS 119 assessed as inhibition of visible bacterial growth incubated for 18 to 20 hrs by CLSI method; type: functional; conditions: time 18-20 hrs; in short: as §1
Staphylococcus aureus [22] = experiment: Antibacterial activity against methicillin-resistant Staphylococcus aureus NRS384 assessed as inhibition of visible bacterial growth incubated for 18 to 20 hrs by CLSI method; type: functional; conditions: time 18-20 hrs; in short: as §1
Staphylococcus aureus [23] = experiment: Antibacterial activity against methicillin-resistant Staphylococcus aureus NRS483 assessed as inhibition of visible bacterial growth incubated for 18 to 20 hrs by CLSI method; type: functional; conditions: time 18-20 hrs; in short: as §1
Staphylococcus aureus [24] = experiment: Antibacterial activity against methicillin-sensitive Staphylococcus aureus ATCC 6538 assessed as inhibition of visible bacterial growth incubated for 18 to 20 hrs by CLSI method; type: functional; conditions: time 18-20 hrs; in short: as §1
Staphylococcus aureus [25] = experiment: Antibacterial activity against methicillin-resistant Staphylococcus aureus NRS387 assessed as inhibition of visible bacterial growth incubated for 18 to 20 hrs by CLSI method; type: functional; conditions: time 18-20 hrs; in short: as §1
Staphylococcus aureus [26] = experiment: Antibacterial activity against methicillin-resistant Staphylococcus aureus NRS385 assessed as inhibition of visible bacterial growth incubated for 18 to 20 hrs by CLSI method; type: functional; conditions: time 18-20 hrs; in short: as §1
Staphylococcus aureus [27] = experiment: Antibacterial activity against methicillin-resistant Staphylococcus aureus ATCC 33592 assessed as reduction in bacterial count at 3 x MIC incubated upto 24 hrs by time kill analysis; type: functional; conditions: time hrs <=24
In short: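 Time-kill assay. […] Samples taken at 0, 2, 4, 8, 12 and 24 h, serially diluted in PBS and plated on tryptic soy agar. Viable CFU/mL counted after 18-20 h at 37 °C.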

Streptococcus pneumoniae [28] = experiment: Antibacterial activity against cephalosporin-resistant Streptococcus pneumoniae ATCC 51916 assessed as inhibition of visible bacterial growth incubated for 18 to 20 hrs by CLSI method; type: functional; conditions: time 18-20 hrs; in short: as §1
Staphylococcus aureus [29] = experiment: Antibacterial activity against methicillin-resistant Staphylococcus aureus ATCC 33592 assessed as inhibition of visible bacterial growth incubated for 18 to 20 hrs by CLSI method; type: functional; conditions: time 18-20 hrs; in short: as §1
Staphylococcus aureus [30] = experiment: Bacteriostatic activity against methicillin-resistant Staphylococcus aureus ATCC 33592 assessed as reduction in bacterial growth incubated for 18 hrs by CLSI method; type: functional
Caco-2 [31] = experiment: Cytotoxicity against human Caco2 cells assessed as reduction in cell viability at 128 ug/ml incubated for 2 hrs by MTS assay; type: cell-based; conditions: caco-2, 2 h, dose 128 µg/ml

SMILES | MIC (Streptococcus pneumoniae [1]) [µg/mL] | MIC (Staphylococcus aureus [2]) [µg/mL] | MIC (Staphylococcus aureus [3]) [µg/mL] | MIC [4] [µg/mL] | inhibition (Escherichia coli) | MIC (Staphylococcus aureus [5]) [µg/mL] | inhibition (Pseudomonas aeruginosa) | Activity (J774) | MIC (Staphylococcus aureus [6]) [µg/mL] | hemolysis at 1 h, 128 ug/ml [8] [%] | MIC (Staphylococcus aureus [9]) [µg/mL] | MIC (Staphylococcus aureus [11]) [µg/mL] | MIC (Staphylococcus aureus [12]) [µg/mL] | MIC (Enterococcus faecalis [13]) [µg/mL] | MIC (Staphylococcus aureus [14]) [µg/mL] | inhibition (Acinetobacter baumannii) | fractional inhibitory concentration index (FICI) (Staphylococcus aureus [15]) | fractional inhibitory concentration index (FICI) (Staphylococcus aureus [16]) | fractional inhibitory concentration index (FICI) (Staphylococcus aureus [17]) | MIC (Listeria monocytogenes) [µg/mL] | further results
O=C(Nc1nnc(-c2cccs2)o1)c1ccc(S(F)(F)(F)(F)F)cc1 | 0.125 (≈ 0.315 µM) | 0.5 (≈ 1.26 µM) | 0.5 (≈ 1.26 µM) | 0.06 (≈ 0.151 µM) | inactive | 0.125 (≈ 0.315 µM) | inactive | Non-Toxic | 0.25 (≈ 0.629 µM) | 9 | 1 (≈ 2.52 µM) | 0.25 (≈ 0.629 µM) | 0.125 (≈ 0.315 µM) | 2 (≈ 5.03 µM) | 0.25 (≈ 0.629 µM) | inactive | 1.5 | 1 | 0.75 | 0.125 (≈ 0.315 µM) | Activity (Caco-2 [7]): Non-Toxic; MBC (Staphylococcus aureus [10]): 1 µg/mL (≈ 2.52 µM); fractional inhibitory concentration index (FICI) (Staphylococcus aureus [18]): 0.5; MIC (Staphylococcus aureus [19]): 0.125 µg/mL (≈ 0.315 µM); MIC (Enterococcus faecalis [20]): 2 µg/mL (≈ 5.03 µM); MIC (Staphylococcus aureus [21]): 0.06 µg/mL (≈ 0.151 µM); MIC (Staphylococcus aureus [22]): 0.5 µg/mL (≈ 1.26 µM); MIC (Staphylococcus aureus [23]): 0.25 µg/mL (≈ 0.629 µM); MIC (Staphylococcus aureus [24]): 0.5 µg/mL (≈ 1.26 µM); MIC (Staphylococcus aureus [25]): 0.25 µg/mL (≈ 0.629 µM); MIC (Staphylococcus aureus [26]): 0.5 µg/mL (≈ 1.26 µM); Activity (Staphylococcus aureus [27]): 3.96 log10CFU/ml; MIC (Streptococcus pneumoniae [28]): 0.25 µg/mL (≈ 0.629 µM); MIC (Staphylococcus aureus [29]): 0.5 µg/mL (≈ 1.26 µM)
O=C(Nc1nnc(-c2cccs2)o1)c1ccc(OC(F)(F)F)cc1 | 1 (≈ 2.81 µM) | 1 (≈ 2.81 µM) | 0.5 (≈ 1.41 µM) | 0.5 (≈ 1.41 µM) | inactive | 1 (≈ 2.81 µM) | inactive | Non-Toxic | 1 (≈ 2.81 µM) | 20 | 2 (≈ 5.63 µM) | 1 (≈ 2.81 µM) | 1 (≈ 2.81 µM) | 8 (≈ 22.5 µM) | 1 (≈ 2.81 µM) | inactive | 1.25 | 1.06 | 0.5 | 2 (≈ 5.63 µM) | MBC (Staphylococcus aureus [30]): > 128 µg/mL; Activity (Caco-2 [31]): Non-Toxic; fractional inhibitory concentration index (FICI) (Staphylococcus aureus [18]): 0.63; MIC (Staphylococcus aureus [19]): 1 µg/mL (≈ 2.81 µM); MIC (Enterococcus faecalis [20]): 4 µg/mL (≈ 11.3 µM); MIC (Staphylococcus aureus [21]): 1 µg/mL (≈ 2.81 µM); MIC (Staphylococcus aureus [22]): 0.5 µg/mL (≈ 1.41 µM); MIC (Staphylococcus aureus [23]): 1 µg/mL (≈ 2.81 µM); MIC (Staphylococcus aureus [24]): 1 µg/mL (≈ 2.81 µM); MIC (Staphylococcus aureus [25]): 2 µg/mL (≈ 5.63 µM); MIC (Staphylococcus aureus [26]): 2 µg/mL (≈ 5.63 µM); Activity (Staphylococcus aureus [27]): 0.69 log10CFU/ml; MIC (Streptococcus pneumoniae [28]): 2 µg/mL (≈ 5.63 µM); MIC (Staphylococcus aureus [29]): 1 µg/mL (≈ 2.81 µM)
